Experimental data pooled from the literature.
Protocols differ between the studies behind these lines.
Medium: Caco-2

SMILES | conditions | Papp A→B [×10⁻⁶ cm/s]
COc1ccc([C@@H]2CC(=O)c3c(O)cc(O)cc3O2)cc1O | 100 µg/mL, 2 h | 3.95
O=c1cc(-c2ccc(O)cc2)oc2c([C@@H]3O[C@H](CO)[C@@H](O)[C@H](O)[C@H]3O)c(O)cc(O)c12 | 200 µg/mL | 0.322
COC(=O)[C@H]1[C@H]2C[C@@H]3c4[nH]c5cc(OC)ccc5c4CCN3C[C@H]2C[C@@H](OC(=O)c2cc(OC)c(OC)c(OC)c2)[C@@H]1OC | 5 µM, 2 h | 0.97
CCOCC(=O)N1CCC[C@H](C(=O)NCc2nc(-c3ccc(C)nc3)cs2)C1 | pH 7.4 | 15
COc1ccc(-c2cc(=O)c3c(O)cc(O[C@@H]4O[C@H](CO[C@@H]5O[C@@H](C)[C@H](O)[C@@H](O)[C@H]5O)[C@@H](O)[C@H](O)[C@H]4O)cc3o2)cc1O | 100 µg/mL, 2 h | 45.2
O=c1c(O[C@@H]2O[C@H](CO)[C@H](O)[C@H](O)[C@H]2O)c(-c2ccc(O)c(O)c2)oc2cc(O)cc(O)c12 | 50 µg/mL | 0.256
COCC(=O)N1CCC[C@H](C(=O)NCc2nc(-c3ccc(C#N)cc3)cs2)C1 | pH 7.4 | 24
Oc1cc(O)c2c(c1)O[C@H](c1ccc(O)c(O)c1)[C@H](O)C2 | 100 µg/mL, 2 h | 1.26
O=c1c2cc(Cl)ccc2[nH]c(=S)n1Cc1cccnc1 | 10 µM, 90 min, pH 7.4 | 17.7
C=CC(=O)NC1CCN(c2ncc3ncnc(Nc4ccc(Oc5ccc6c(c5)ncn6C)c(C)c4)c3n2)CC1 |  | ~6.8
COc1cc(NC(=O)Cn2cc(Cl)c3cc(F)c(-c4cnn(C)c4)cc32)cc(OC)c1OC |  | 0.08
COc1cc(C2Oc3cc([C@H]4Oc5cc(O)cc(O)c5C(=O)[C@@H]4O)ccc3OC2CO)ccc1O (stereo partly shown) | 100 µg/mL, 2 h | 19
CC(C)C(=O)OCc1cc2[nH]c(=S)n(Cc3cccnc3)c(=O)c2cc1Cl | 10 µM, 90 min, pH 7.4 | 1.4
N#Cc1ccc(C[C@H](NC(=O)c2cc3cc(F)ccc3[nH]2)C(=O)N2CCc3ccccc32)cc1 | 100 µM, 2 h | 1.2
Cc1c[nH]c2ncnc(N3C=C(C(=O)N4CCC[C@@H](N)C4)SCC3)c12 | 10 µM, pH 6.5 | < 0.3
C[C@H]1[C@H](NC(=O)/C(=N\OC(C)(C)C(=O)O)c2csc(N)n2)C(=O)N1S(=O)(=O)O | 5 µM, 2 h | 0.09
CC(C)(N)COCC(=O)N1CCC[C@H](C(=O)NCc2nc(-c3ccc(C(F)(F)F)cc3)cs2)C1 | pH 7.4 | 0.18
N#Cc1ccc(C[C@H](Nc2ncc(-c3ccc(F)cc3)o2)C(=O)N2CCc3ccccc32)cc1 | 100 µM, 2 h | 10.6
CNS(=O)(=O)Cc1ccc2[nH]cc(CCN(C)C)c2c1 | 5 µM, 2 h | 0.36
